Experimental data reported in ChEMBL document CHEMBL4689842, “EUbOPEN Chemogenomics Library wave 1” (2021).

Legend:
[1] = system: HEK-293T; experiment: Multiplex assay against HEK293T; format: toxicity, cell-based; conditions: human;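 on Population Tubulin-Different-Phenotype (%): share of the cells with healthy nuclei that show this phenotype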
Method in brief: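 Phenotypes for tubulin, mitochondrial mass and membrane permeability are expressed as per cents of healthy-nucleus cells. Cells were stained live at seeding with Hoechst33342, BioTracker Green Microtubule Cytoskeleton Dye, MitoTracker Red and Annexin V Alexa Fluor 680, then imaged after compound addition on a CQ1 microscope at 37°C and 5% CO2. Machine-learning gating in CellPathfinder separated Hoechst high-intensity objects from normal cells, divided normal cells by nuclear state (healthy, pyknosed, fragmented) and divided pyknosed cells into mitotic or apoptotic.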

[2] = system: Fibroblast; experiment: Incucyte cell viability with human fibroblast; format: toxicity, cell-based; conditions: 10 µM, compound concentration 10 uM; further: filed as whole numbers so only -1 and 0 and 1 occur
[3] = 12 h, 1 µM, compound concentration 1 uM, replicate 1
[4] = 12 h, 1 µM, compound concentration 1 uM, replicate 2
[5] = 12 h, 10 µM, compound concentration 10 uM, replicate 1
[6] = 12 h, 10 µM, compound concentration 10 uM, replicate 2
[7] = 24 h, 1 µM, compound concentration 1 uM, replicate 1
[8] = 24 h, 1 µM, compound concentration 1 uM, replicate 2
[9] = 24 h, 10 µM, compound concentration 10 uM, replicate 1
[10] = 24 h, 10 µM, compound concentration 10 uM, replicate 2
[11] = 48 h, 1 µM, compound concentration 1 uM, replicate 1
[12] = 48 h, 1 µM, compound concentration 1 uM, replicate 2
[13] = 48 h, 10 µM, compound concentration 10 uM, replicate 1
[14] = 48 h, 10 µM, compound concentration 10 uM, replicate 2
[15] = 6 h, replicate number 1, timepoint 6 hours
[16] = 12 h, replicate number 1, timepoint 12 hours
[17] = 18 h, replicate number 1, timepoint 18 hours
[18] = 24 h, replicate number 1, timepoint 24 hours

Structure (SMILES): Cl.NC[C@@H]1O[C@H](C23CC4CC(CC(C4)C2)C3)Cc2c1ccc(O)c2O
- Population Apoptotic (%) [1, 3]: 34%
- Population Fragmented Nuclei (%) [1, 3]: 10%
- Population Healthy Nuclei (%) [1, 3]: 49%
- Population Hoechst High Intensity Objects (%) [1, 3]: 11%
- Population Membrane Permeable-Phenotype (%) [1, 3]: 2%
- Population Mitochondria Different-Phenotype (%) [1, 3]: 80%
- Population Mitotic Cells (%) [1, 3]: 65%
- Population Normal (%) [1, 3]: 88%
- Population Pyknosed Nuclei (%) [1, 3]: 40%
- Population Tubulin-Different-Phenotype (%) [1, 3]: 55%
- Total Cell Count [1, 3]: 321
- Population Apoptotic (%) [1, 4]: 7%
- Population Fragmented Nuclei (%) [1, 4]: 3%
- Population Healthy Nuclei (%) [1, 4]: 47%
- Population Hoechst High Intensity Objects (%) [1, 4]: 2%
- Population Membrane Permeable-Phenotype (%) [1, 4]: 8%
- Population Mitochondria Different-Phenotype (%) [1, 4]: 38%
- Population Mitotic Cells (%) [1, 4]: 92%
- Population Normal (%) [1, 4]: 97%
- Population Pyknosed Nuclei (%) [1, 4]: 48%
- Population Tubulin-Different-Phenotype (%) [1, 4]: 47%
- Total Cell Count [1, 4]: 267
- Population Apoptotic (%) [1, 5]: 60%
- Population Fragmented Nuclei (%) [1, 5]: 10%
- Population Healthy Nuclei (%) [1, 5]: 8%
- Population Hoechst High Intensity Objects (%) [1, 5]: 16%
- Population Membrane Permeable-Phenotype (%) [1, 5]: 0%
- Population Mitochondria Different-Phenotype (%) [1, 5]: 94%
- Population Mitotic Cells (%) [1, 5]: 39%
- Population Normal (%) [1, 5]: 83%
- Population Pyknosed Nuclei (%) [1, 5]: 80%
- Population Tubulin-Different-Phenotype (%) [1, 5]: 58%
- Total Cell Count [1, 5]: 245
- Population Apoptotic (%) [1, 6]: 37%
- Population Fragmented Nuclei (%) [1, 6]: 7%
- Population Healthy Nuclei (%) [1, 6]: 6%
- Population Hoechst High Intensity Objects (%) [1, 6]: 11%
- Population Membrane Permeable-Phenotype (%) [1, 6]: 9%
- Population Mitochondria Different-Phenotype (%) [1, 6]: 54%
- Population Mitotic Cells (%) [1, 6]: 62%
- Population Normal (%) [1, 6]: 88%
- Population Pyknosed Nuclei (%) [1, 6]: 86%
- Population Tubulin-Different-Phenotype (%) [1, 6]: 27%
- Total Cell Count [1, 6]: 204
- Population Apoptotic (%) [1, 7]: 34%
- Population Fragmented Nuclei (%) [1, 7]: 10%
- Population Healthy Nuclei (%) [1, 7]: 65%
- Population Hoechst High Intensity Objects (%) [1, 7]: 13%
- Population Membrane Permeable-Phenotype (%) [1, 7]: 0%
- Population Mitochondria Different-Phenotype (%) [1, 7]: 46%
- Population Mitotic Cells (%) [1, 7]: 65%
- Population Normal (%) [1, 7]: 86%
- Population Pyknosed Nuclei (%) [1, 7]: 24%
- Population Tubulin-Different-Phenotype (%) [1, 7]: 43%
- Total Cell Count [1, 7]: 389
- Population Apoptotic (%) [1, 8]: 12%
- Population Fragmented Nuclei (%) [1, 8]: 4%
- Population Healthy Nuclei (%) [1, 8]: 67%
- Population Hoechst High Intensity Objects (%) [1, 8]: 1%
- Population Membrane Permeable-Phenotype (%) [1, 8]: 11%
- Population Mitochondria Different-Phenotype (%) [1, 8]: 20%
- Population Mitotic Cells (%) [1, 8]: 87%
- Population Normal (%) [1, 8]: 98%
- Population Pyknosed Nuclei (%) [1, 8]: 28%
- Population Tubulin-Different-Phenotype (%) [1, 8]: 52%
- Total Cell Count [1, 8]: 310
- Population Apoptotic (%) [1, 9]: 36%
- Population Fragmented Nuclei (%) [1, 9]: 15%
- Population Healthy Nuclei (%) [1, 9]: 10%
- Population Hoechst High Intensity Objects (%) [1, 9]: 13%
- Population Membrane Permeable-Phenotype (%) [1, 9]: 4%
- Population Mitochondria Different-Phenotype (%) [1, 9]: 78%
- Population Mitotic Cells (%) [1, 9]: 63%
- Population Normal (%) [1, 9]: 86%
- Population Pyknosed Nuclei (%) [1, 9]: 73%
- Population Tubulin-Different-Phenotype (%) [1, 9]: 73%
- Total Cell Count [1, 9]: 258
- Population Apoptotic (%) [1, 10]: 39%
- Population Fragmented Nuclei (%) [1, 10]: 9%
- Population Healthy Nuclei (%) [1, 10]: 14%
- Population Hoechst High Intensity Objects (%) [1, 10]: 15%
- Population Membrane Permeable-Phenotype (%) [1, 10]: 32%
- Population Mitochondria Different-Phenotype (%) [1, 10]: 12%
- Population Mitotic Cells (%) [1, 10]: 60%
- Population Normal (%) [1, 10]: 84%
- Population Pyknosed Nuclei (%) [1, 10]: 76%
- Population Tubulin-Different-Phenotype (%) [1, 10]: 76%
- Total Cell Count [1, 10]: 205
- Population Apoptotic (%) [1, 11]: 14%
- Population Fragmented Nuclei (%) [1, 11]: 11%
- Population Healthy Nuclei (%) [1, 11]: 80%
- Population Hoechst High Intensity Objects (%) [1, 11]: 6%
- Population Membrane Permeable-Phenotype (%) [1, 11]: 6%
- Population Mitochondria Different-Phenotype (%) [1, 11]: 5%
- Population Mitotic Cells (%) [1, 11]: 85%
- Population Normal (%) [1, 11]: 93%
- Population Pyknosed Nuclei (%) [1, 11]: 7%
- Population Tubulin-Different-Phenotype (%) [1, 11]: 17%
- Total Cell Count [1, 11]: 773
- Population Apoptotic (%) [1, 12]: 8%
- Population Fragmented Nuclei (%) [1, 12]: 5%
- Population Healthy Nuclei (%) [1, 12]: 83%
- Population Hoechst High Intensity Objects (%) [1, 12]: 1%
- Population Membrane Permeable-Phenotype (%) [1, 12]: 23%
- Population Mitochondria Different-Phenotype (%) [1, 12]: 3%
- Population Mitotic Cells (%) [1, 12]: 92%
- Population Normal (%) [1, 12]: 98%
- Population Pyknosed Nuclei (%) [1, 12]: 11%
- Population Tubulin-Different-Phenotype (%) [1, 12]: 42%
- Total Cell Count [1, 12]: 440
- Population Apoptotic (%) [1, 13]: 23%
- Population Fragmented Nuclei (%) [1, 13]: 21%
- Population Healthy Nuclei (%) [1, 13]: 10%
- Population Hoechst High Intensity Objects (%) [1, 13]: 15%
- Population Membrane Permeable-Phenotype (%) [1, 13]: 38%
- Population Mitochondria Different-Phenotype (%) [1, 13]: 0%
- Population Mitotic Cells (%) [1, 13]: 76%
- Population Normal (%) [1, 13]: 84%
- Population Pyknosed Nuclei (%) [1, 13]: 67%
- Population Tubulin-Different-Phenotype (%) [1, 13]: 46%
- Total Cell Count [1, 13]: 286
- Population Apoptotic (%) [1, 14]: 55%
- Population Fragmented Nuclei (%) [1, 14]: 11%
- Population Healthy Nuclei (%) [1, 14]: 24%
- Population Hoechst High Intensity Objects (%) [1, 14]: 16%
- Population Membrane Permeable-Phenotype (%) [1, 14]: 56%
- Population Mitotic Cells (%) [1, 14]: 44%
- Population Normal (%) [1, 14]: 83%
- Population Pyknosed Nuclei (%) [1, 14]: 63%
- Population Tubulin-Different-Phenotype (%) [1, 14]: 66%
- Total Cell Count [1, 14]: 190
- Growth Rate [2, 15]: 0
- Growth Rate [2, 16]: 0
- Growth Rate [2, 17]: 0
- Growth Rate [2, 18]: 0

Structure (SMILES): Cc1ccc(NC(=O)Nc2cc(C(F)(F)F)ccc2F)cc1Nc1ccc2c(c1)NC(=O)/C2=C\c1ccc[nH]1
- Population Apoptotic (%) [1, 3]: 13%
- Population Fragmented Nuclei (%) [1, 3]: 19%
- Population Healthy Nuclei (%) [1, 3]: 28%
- Population Hoechst High Intensity Objects (%) [1, 3]: 16%
- Population Membrane Permeable-Phenotype (%) [1, 3]: 59%
- Population Mitochondria Different-Phenotype (%) [1, 3]: 0%
- Population Mitotic Cells (%) [1, 3]: 86%
- Population Normal (%) [1, 3]: 83%
- Population Pyknosed Nuclei (%) [1, 3]: 51%
- Population Tubulin-Different-Phenotype (%) [1, 3]: 28%
- Total Cell Count [1, 3]: 644
- Population Apoptotic (%) [1, 4]: 2%
- Population Fragmented Nuclei (%) [1, 4]: 2%
- Population Healthy Nuclei (%) [1, 4]: 83%
- Population Hoechst High Intensity Objects (%) [1, 4]: 2%
- Population Mitotic Cells (%) [1, 4]: 97%
- Population Normal (%) [1, 4]: 97%
- Population Pyknosed Nuclei (%) [1, 4]: 13%
- Population Tubulin-Different-Phenotype (%) [1, 4]: 50%
- Total Cell Count [1, 4]: 1372
- Population Apoptotic (%) [1, 5]: 14%
- Population Fragmented Nuclei (%) [1, 5]: 10%
- Population Healthy Nuclei (%) [1, 5]: 68%
- Population Hoechst High Intensity Objects (%) [1, 5]: 6%
- Population Membrane Permeable-Phenotype (%) [1, 5]: 1%
- Population Mitochondria Different-Phenotype (%) [1, 5]: 3%
- Population Mitotic Cells (%) [1, 5]: 85%
- Population Normal (%) [1, 5]: 93%
- Population Pyknosed Nuclei (%) [1, 5]: 21%
- Population Tubulin-Different-Phenotype (%) [1, 5]: 0%
- Total Cell Count [1, 5]: 577
- Population Apoptotic (%) [1, 6]: 4%
- Population Fragmented Nuclei (%) [1, 6]: 7%
- Population Healthy Nuclei (%) [1, 6]: 87%
- Population Hoechst High Intensity Objects (%) [1, 6]: 2%
- Population Mitochondria Different-Phenotype (%) [1, 6]: 5%
- Population Mitotic Cells (%) [1, 6]: 95%
- Population Normal (%) [1, 6]: 97%
- Population Pyknosed Nuclei (%) [1, 6]: 5%
- Population Tubulin-Different-Phenotype (%) [1, 6]: 2%
- Total Cell Count [1, 6]: 1471
- Population Apoptotic (%) [1, 7]: 15%
- Population Fragmented Nuclei (%) [1, 7]: 20%
- Population Healthy Nuclei (%) [1, 7]: 34%
- Population Hoechst High Intensity Objects (%) [1, 7]: 14%
- Population Membrane Permeable-Phenotype (%) [1, 7]: 47%
- Population Mitochondria Different-Phenotype (%) [1, 7]: 0%
- Population Mitotic Cells (%) [1, 7]: 84%
- Population Normal (%) [1, 7]: 85%
- Population Pyknosed Nuclei (%) [1, 7]: 45%
- Population Tubulin-Different-Phenotype (%) [1, 7]: 33%
- Total Cell Count [1, 7]: 618
- Population Apoptotic (%) [1, 8]: 3%
- Population Fragmented Nuclei (%) [1, 8]: 4%
- Population Healthy Nuclei (%) [1, 8]: 82%
- Population Hoechst High Intensity Objects (%) [1, 8]: 4%
- Population Membrane Permeable-Phenotype (%) [1, 8]: 52%
- Population Mitotic Cells (%) [1, 8]: 96%
- Population Normal (%) [1, 8]: 95%
- Population Pyknosed Nuclei (%) [1, 8]: 13%
- Population Tubulin-Different-Phenotype (%) [1, 8]: 68%
- Total Cell Count [1, 8]: 1297
- Population Apoptotic (%) [1, 9]: 14%
- Population Fragmented Nuclei (%) [1, 9]: 7%
- Population Healthy Nuclei (%) [1, 9]: 82%
- Population Hoechst High Intensity Objects (%) [1, 9]: 2%
- Population Membrane Permeable-Phenotype (%) [1, 9]: 2%
- Population Mitochondria Different-Phenotype (%) [1, 9]: 1%
- Population Mitotic Cells (%) [1, 9]: 85%
- Population Normal (%) [1, 9]: 97%
- Population Pyknosed Nuclei (%) [1, 9]: 10%
- Population Tubulin-Different-Phenotype (%) [1, 9]: 1%
- Total Cell Count [1, 9]: 682
- Population Apoptotic (%) [1, 10]: 0%
- Population Fragmented Nuclei (%) [1, 10]: 18%
- Population Healthy Nuclei (%) [1, 10]: 79%
- Population Hoechst High Intensity Objects (%) [1, 10]: 3%
- Population Membrane Permeable-Phenotype (%) [1, 10]: 3%
- Population Mitochondria Different-Phenotype (%) [1, 10]: 0%
- Population Mitotic Cells (%) [1, 10]: 100%
- Population Normal (%) [1, 10]: 96%
- Population Pyknosed Nuclei (%) [1, 10]: 2%
- Population Tubulin-Different-Phenotype (%) [1, 10]: 2%
- Total Cell Count [1, 10]: 2446
- Growth Rate ([2]; 0 h, replicate number 1, timepoint 0 hours): 0
- Growth Rate [2, 15]: 0
- Growth Rate [2, 16]: 0
- Growth Rate [2, 17]: 0
- Growth Rate [2, 18]: 0
